Results as given in ChEMBL document CHEMBL3632596, “Novel Potent N-Methyl-d-aspartate (NMDA) Receptor Antagonists or σ1 Receptor Ligands Based on Properly Substituted 1,4-Dioxane Ring” (J Med Chem, 2015).
Calls of active or inactive are those of the source. No cut-off for these calls is given here.

Key:
[1] = Displacement of [3H]DTG from sigma2 receptor in rat liver membranes incubated for 120 mins by scintillation counting method in presence of pentazocine; type: cell membranes, Membrane
Summary of the method: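 σ2 binding on rat liver membranes using the nonselective radioligand [3H]-DTG. […] Nonspecific binding defined with 10 µM unlabelled DTG. Affinity reported as Ki.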

[2] = Displacement of [3H]MK801 from NMDA receptor PCP binding site in guinea pig brain cortex membranes incubated for 120 mins by scintillation counting method; type: cell membranes, Cavia porcellus
[3] = target: T1, Glutamate NMDA receptor; GRIN1/GRIN2A (Homo sapiens, UniProt Q05586+Q12879); experiment: Antagonist activity against NR1-1a/NR2A NMDA receptor (unknown origin) expressed in mouse recombinant L(tk-) cells assessed as inhibition of glycine and glutamate induced excitotoxicity incubated for 12 hrs by LDH assay; type: cell-based
T1 sequence (Q12879 whole entry, other chains not shown): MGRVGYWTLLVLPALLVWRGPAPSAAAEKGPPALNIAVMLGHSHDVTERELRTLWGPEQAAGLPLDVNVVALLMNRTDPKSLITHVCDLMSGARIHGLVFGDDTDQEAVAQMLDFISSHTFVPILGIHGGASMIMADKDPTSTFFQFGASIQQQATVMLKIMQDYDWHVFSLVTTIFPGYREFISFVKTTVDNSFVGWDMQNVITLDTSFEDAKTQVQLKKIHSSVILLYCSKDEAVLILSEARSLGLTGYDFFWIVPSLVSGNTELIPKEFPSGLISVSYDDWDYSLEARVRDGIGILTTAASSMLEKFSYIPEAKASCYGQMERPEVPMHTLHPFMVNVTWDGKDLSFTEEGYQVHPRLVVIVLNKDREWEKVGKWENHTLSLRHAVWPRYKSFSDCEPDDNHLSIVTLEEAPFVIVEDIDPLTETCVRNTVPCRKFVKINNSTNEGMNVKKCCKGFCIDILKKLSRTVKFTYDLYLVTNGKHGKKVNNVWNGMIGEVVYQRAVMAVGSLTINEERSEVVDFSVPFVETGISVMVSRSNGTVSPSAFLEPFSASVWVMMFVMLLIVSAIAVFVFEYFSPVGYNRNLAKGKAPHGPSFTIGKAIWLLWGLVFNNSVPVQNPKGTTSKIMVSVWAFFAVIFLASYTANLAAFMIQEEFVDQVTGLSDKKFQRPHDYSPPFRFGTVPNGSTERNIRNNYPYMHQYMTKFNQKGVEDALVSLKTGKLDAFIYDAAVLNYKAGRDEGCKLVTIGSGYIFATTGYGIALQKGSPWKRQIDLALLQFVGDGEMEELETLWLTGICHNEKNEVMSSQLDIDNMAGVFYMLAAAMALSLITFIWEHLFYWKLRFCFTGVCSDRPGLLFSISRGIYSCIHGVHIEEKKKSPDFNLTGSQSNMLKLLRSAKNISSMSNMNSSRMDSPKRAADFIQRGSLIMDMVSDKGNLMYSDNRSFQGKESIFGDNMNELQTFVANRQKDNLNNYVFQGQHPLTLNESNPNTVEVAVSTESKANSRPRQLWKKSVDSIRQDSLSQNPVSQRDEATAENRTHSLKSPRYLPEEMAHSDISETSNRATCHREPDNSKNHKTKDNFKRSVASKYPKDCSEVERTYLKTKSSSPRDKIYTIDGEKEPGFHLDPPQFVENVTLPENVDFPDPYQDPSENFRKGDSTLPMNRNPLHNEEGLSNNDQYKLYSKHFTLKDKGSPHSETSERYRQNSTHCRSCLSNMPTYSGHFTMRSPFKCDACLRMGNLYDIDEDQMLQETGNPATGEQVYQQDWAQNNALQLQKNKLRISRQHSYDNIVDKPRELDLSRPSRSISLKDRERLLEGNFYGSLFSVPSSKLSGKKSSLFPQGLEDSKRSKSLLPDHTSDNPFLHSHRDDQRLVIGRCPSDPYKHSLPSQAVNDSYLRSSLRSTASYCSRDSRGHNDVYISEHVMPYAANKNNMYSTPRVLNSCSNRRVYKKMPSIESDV
Summary of the method: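 Mouse fibroblast L(tk-) cells stably carrying a dexamethasone-inducible vector encoding GluN1a and GluN2A. Receptor expression was induced with dexamethasone in the presence of ketamine to limit cell damage. Cells were exposed to (S)-glutamate, glycine and a range of test concentrations for 12 h. Cell death was read as LDH released from lysed cells, measured by formazan dye formation.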

[4] = target: T1, Glutamate NMDA receptor; GRIN1/GRIN2A; experiment: Binding affinity to NMDA receptor (unknown origin); type: protein-complex assay
Summary of the method: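 PCP site of the NMDA receptor in pig brain cortex membranes. Competition binding against [3H]-(+)-MK-801. Nonspecific binding was defined with a large excess of unlabelled (+)-MK-801. Values are reported as Ki.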

[5] = target: Sigma non-opioid intracellular receptor 1 (Cavia porcellus, UniProt Q60492); experiment: Displacement of [3H]-(+)-pentazocine from sigma 1 receptor in guinea pig brain membranes incubated for 120 mins by scintillation counting method in the presence of pentazocine; type: cell membranes, Membrane
Sigma non-opioid intracellular receptor 1, sequence (Q60492 whole entry): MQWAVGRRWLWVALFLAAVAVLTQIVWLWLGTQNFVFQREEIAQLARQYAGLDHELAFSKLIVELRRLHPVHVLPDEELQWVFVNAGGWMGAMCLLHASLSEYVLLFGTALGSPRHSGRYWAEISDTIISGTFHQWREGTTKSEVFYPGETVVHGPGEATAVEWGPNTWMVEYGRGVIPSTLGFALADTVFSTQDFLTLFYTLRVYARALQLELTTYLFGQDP

[6] = Selectivity index, ratio of Ki for sigma2 receptor in rat liver membranes to Ki for sigma 1 receptor in guinea pig brain membranes; type: cell membranes
Mus musculus [7] = experiment: Antinociceptive activity in CD-1 mouse assessed as increase in latency time at 50 mg/kg, sc incubated for 30 mins by hot plate test; type: functional, organism-based
Summary of the method: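 Hot plate test in mice with test compound given alone s.c. at doses up to 50 mg/kg. Reaction latency read out as %MPE.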

Mus musculus [8] = experiment: Potentiation of morphine-induced antinociception in CD-1 mouse assessed as increase in latency time at 30 mg/kg, sc dosed 30 mins before morphine injection and measured 30 to 90 mins post morphine injection by hot plate test; type: functional, organism-based
Mus musculus [9] = experiment: Potentiation of morphine-induced antinociception in CD-1 mouse assessed as increase in latency time at 50 mg/kg, sc dosed 30 mins before morphine injection and measured 60 mins post morphine injection by hot plate test; type: functional, organism-based

SMILES | Ki [1] | Ki [2] | Ki [5] | also measured
Cc1ccccc1NC(=N)Nc1ccccc1C [DITOLYLGUANIDINE] | 0.064 µM |  |  | 
CN[C@]1(c2ccccc2Cl)CCCCC1=O [ESKETAMINE] |  | 0.419 µM |  | IC50 [3]: 0.0114 µM
CC[C@]1(c2ccccc2)OC[C@H]([C@@H]2CCCCN2)O1 [ETOXADROL] |  | 0.022 µM |  | Ki [4]: 0.022 µM
NC[C@H]1COC[C@H](c2ccccc2)O1 (racemic) | > 10 µM | > 10 µM | > 10 µM | 
CC[C@]1(c2ccccc2)COC[C@@H](CN)O1 (racemic) | > 10 µM | > 10 µM | > 10 µM | 
NCC1COC(c2ccccc2)(c2ccccc2)CO1 (stereo not given) | > 10 µM | > 10 µM | 1.4 µM | 
NC[C@@H]1CO[C@H](c2ccccc2)CO1 (racemic) | > 10 µM | > 10 µM | > 10 µM | 
NCCC1COCC(c2ccccc2)(c2ccccc2)O1 (stereo not given) | > 10 µM | > 10 µM | > 10 µM | 
NC[C@H]1COC[C@@](c2ccccc2)(C2CCCCC2)O1 (racemic) | 2.5 µM | 0.413 µM | > 10 µM | IC50 [3]: 0.0177 µM
CC[C@]1(c2ccccc2)COC[C@H](CN)O1 (racemic) | > 10 µM | > 10 µM | > 10 µM | 
c1ccc(CNC[C@H]2COC[C@H](c3ccccc3)O2)cc1 (racemic) | 4.3 µM | > 10 µM | 0.542 µM | 
NC[C@@H]1COC[C@H](c2ccccc2)O1 (racemic) | > 10 µM | > 10 µM | > 10 µM | 
c1ccc(C2(c3ccccc3)OC[C@H]([C@@H]3CCCCN3)O2)cc1 [DEXOXADROL] |  |  |  | IC50 [3]: 0.0097 µM; Ki [4]: […]
NC[C@H]1CO[C@H](c2ccccc2)CO1 (racemic) | > 10 µM | > 10 µM | > 10 µM | 
c1ccc(CNC[C@@H]2CO[C@@H](c3ccccc3)CO2)cc1 (racemic) | > 10 µM | > 10 µM | 0.037 µM | Ratio Ki [6]: > 270
c1ccc(CNC[C@@H]2CCO[C@H](c3ccccc3)O2)cc1 (racemic) | 0.174 µM | > 10 µM | 0.314 µM | 

SMILES | Ki [1] | Ki [2] | Ki [5] | also measured
NCCC1COC(c2ccccc2)(c2ccccc2)CO1 (stereo not given) | > 10 µM | > 10 µM | > 10 µM | 
NC[C@@H]1COC[C@@](c2ccccc2)(C2CCCCC2)O1 (racemic) | > 10 µM | 0.893 µM | > 10 µM | IC50 [3]: 0.0712 µM
c1ccc(CNCCC2COCC(c3ccccc3)(c3ccccc3)O2)cc1 (stereo not given) | > 10 µM | > 10 µM | 0.502 µM | 
c1ccc(CNC[C@@H]2COC[C@H](c3ccccc3)O2)cc1 (racemic) | > 10 µM | > 10 µM | 0.155 µM | 
c1ccc(CNC[C@@H]2CO[C@H](c3ccccc3)CO2)cc1 (racemic) | 0.698 µM | > 10 µM | 0.192 µM | 
c1ccc(CNCC2COC(c3ccccc3)(c3ccccc3)CO2)cc1 (stereo not given) | 1 µM | > 10 µM | 0.00737 µM | Activity (Mus musculus [7]): inactive; Activity (Mus musculus [8]): inactive; Activity (Mus musculus [9]): Active; Ratio Ki [6]: 136
c1ccc(CNCCC2COC(c3ccccc3)(c3ccccc3)CO2)cc1 (stereo not given) | 0.841 µM | > 10 µM | 0.297 µM | 
c1ccc(CNC[C@@H]2COC[C@@](c3ccccc3)(C3CCCCC3)O2)cc1 (racemic) | 4.9 µM | > 10 µM | 1.5 µM | 
CC[C@]1(c2ccccc2)COC[C@H](CNCc2ccccc2)O1 (racemic) | > 10 µM | > 10 µM | 0.607 µM | 
c1ccc(CNCC2COCC(c3ccccc3)(c3ccccc3)O2)cc1 (stereo not given) | 1.6 µM | > 10 µM | 4.9 µM | 
NCC1COCC(c2ccccc2)(c2ccccc2)O1 (stereo not given) | 5.8 µM | 0.712 µM | > 10 µM | IC50 [3]: 0.0242 µM
c1ccc(CNCC2CCOC(c3ccccc3)(c3ccccc3)O2)cc1 (stereo not given) | 0.111 µM | > 10 µM | 3 µM | 
CC[C@]1(c2ccccc2)COC[C@@H](CNCc2ccccc2)O1 (racemic) | > 10 µM | > 10 µM | 0.543 µM | 
c1ccc(C2(N3CCCCC3)CCCCC2)cc1 [PHENCYCLIDINE] |  | 0.028 µM |  | IC50 [3]: 0.0118 µM
c1ccc(CNC[C@H]2COC[C@@](c3ccccc3)(C3CCCCC3)O2)cc1 (racemic) | > 10 µM | > 10 µM | 2.7 µM | 
